SENP8 block-1: inhibitors of human SENP8 protease; inhibition, % at 20 µM; recombinant SENP8, Nedd8 substrate fluorescence; hit rate 0.64% among 360,000; in the data active means inhibition mostly above about 40%, no sharp cut-off; inactive means mostly below about 27%
SENP7 block: inhibitors of human SENP7 protease; recombinant SENP7, Z-RLRGG-aminoluciferin luminescence, 40 min; inhibition, % at 5 µM; hit rate 1.5% among 330,000;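 active means inhibition above about 50% at the single test dose, limit read from the data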;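 further: plate controls were DMSO with enzyme for no effect and no enzyme buffer wells for full effect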
UBC13 polyUb: blocks human UBC13 polyubiquitin chain formation. inhibition, % at 20 µM. TR-FRET. hit rate 0.47% among 330,000; in the data active means inhibition above about 45%, passing the limit was not always enough
SENP6 inh: inhibitors of human SENP6 protease; Q9GZR1; Recombinant SENP6 catalytic domain, aminoluciferin luminescence; inhibition, % at 10 µM; hit rate 1.8% among 330,000;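 active means inhibition above about 50% at the single tested dose, limit read from the data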;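 further: plate controls were DMSO wells with enzyme for no effect and DMSO wells lacking enzyme for full effect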
Target sequence (Q9GZR1 628-1112 limits assumed): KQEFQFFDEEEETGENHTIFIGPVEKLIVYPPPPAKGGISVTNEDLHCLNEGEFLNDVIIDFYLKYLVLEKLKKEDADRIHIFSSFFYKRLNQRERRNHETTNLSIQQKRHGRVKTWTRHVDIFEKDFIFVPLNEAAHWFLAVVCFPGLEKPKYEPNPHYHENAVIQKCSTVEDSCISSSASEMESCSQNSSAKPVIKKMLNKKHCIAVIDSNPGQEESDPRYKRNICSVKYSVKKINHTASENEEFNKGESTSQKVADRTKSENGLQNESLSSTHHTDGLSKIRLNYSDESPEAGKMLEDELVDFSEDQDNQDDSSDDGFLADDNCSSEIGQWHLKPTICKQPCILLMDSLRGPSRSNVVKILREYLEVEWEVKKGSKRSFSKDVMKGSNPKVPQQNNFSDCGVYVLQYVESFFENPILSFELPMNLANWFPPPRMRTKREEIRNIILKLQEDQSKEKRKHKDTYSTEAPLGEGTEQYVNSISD
Apaf-1 inh: blocks human Apaf-1 apoptosome activity. reconstituted apoptosome caspase-3 activity, DEVD-Rh110 fluorescence. hit rate 0.71% among 330,000. O14727. AID 489030. inhibition, % at 20 µM; active means inhibition of at least 40% at 20 µM;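 further: plate controls were DMSO wells for no effect and DEVD-CHO caspase inhibitor wells for full effect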
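Material: reconstituted apoptosome with Apaf-1, cytochrome c, caspase-9, procaspase-3, dATP; medium: pH 7.5 Hepes buffer with CHAPS, BSA, DTT; also added: cytochrome c and DEVD-Rh110 substrate; timing: 30 min plus 50 min, RT; signal: Rh110 fluorescence intensity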
SENP8 block-2: blocks the human protease SENP8; Q96LD8; purified SENP8, Z-RLRGG-aminoluciferin cleavage, luminescence; inhibition, % at 10 µM; hit rate 1.2% among 330,000; AID 2540; in the data active means inhibition above about 50%
Apaf-1 inh conf2: Apaf-1 inhibition, single-dose confirmed | shares compounds with Apaf-1 inh | reconstituted apoptosome, caspase-3 DEVD-Rh110 fluorescence | inhibition, % at 20 µM | hit rate 25% among 1,800;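 active means mean inhibition of at least 40% at 20 µM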;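 further: plate controls were DMSO wells for no effect and DEVD-CHO caspase inhibitor control wells for full effect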
Rh110 interf inh: interferes with Rh110 fluorescence, flagging false Apaf-1 inhibitors; Rh110 fluorescence interference, quenched caspase reaction; activation (fluorescence interference), % at 20 µM; 1,800 tested, under 10 active; shares compounds with Apaf-1 inh; AID 504615;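 active means signal rise of 40% or more at 20 µM, treated as a fluorescence artifact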
SENP8 inh conf: SENP8 (human) inhibition, single concentration confirmation. shares compounds with SENP8 block-1. purified SENP8, Nedd8-AMC/pro-Nedd8 cleavage fluorescence, 30 min. inhibition, % at 25 µM. hit rate 15% among 1,400; in the data active means inhibition mostly above about 39%, no sharp cut-off; inactive means mostly below about 34%
Active calls of the source: *. Hits are enriched below; roughly 3% of the tested compounds scored in any of these assays.

O=C(O)c1cccc2c1NC(c1cccc([N+](=O)[O-])c1)C1CC(Sc3ccccc3[N+](=O)[O-])C(Cl)C21 (stereo not given) was read as SENP8 block-1 31, SENP7 block 3, UBC13 polyUb -31, SENP6 inh 16, Apaf-1 inh 40 and SENP8 block-2 8.
`CC(=O)c1ccc2c(c1)OCO2` gave SENP8 block-1 44*, SENP7 block -4, UBC13 polyUb -6, SENP6 inh 0, Apaf-1 inh -4, SENP8 block-2 -6 and SENP8 inh conf 0.
`CCN1CCN(S(=O)(=O)c2ccc(Cl)nc2)CC1` gave SENP8 block-1 44*, SENP7 block 0, UBC13 polyUb 3, SENP6 inh 19, Apaf-1 inh -5, SENP8 block-2 6 and SENP8 inh conf 12.
`CCN1CCN(Cc2cc(C(C)(C)C)c(O)c(C(C)(C)C)c2)CC1` gave SENP7 block 12, UBC13 polyUb -4, SENP6 inh -11, Apaf-1 inh 2 and SENP8 block-2 7.
For O=C(CCC(=O)N1C[C@H]2C[C@@H](C1)c1cccc(=O)n1C2)NCc1cccc(C(F)(F)F)c1 the results were SENP8 block-1 50*, SENP7 block -5, UBC13 polyUb -5, SENP6 inh -3, Apaf-1 inh -6, SENP8 block-2 0 and SENP8 inh conf 6.
Screening Nc1c(C(=O)NCCc2ccccc2)c2nc3ccccc3nc2n1CCN1CCOCC1 returned SENP8 block-1 -280, SENP7 block 5, UBC13 polyUb 41, SENP6 inh 0, Apaf-1 inh 8 and SENP8 block-2 -2.
`Cc1[nH]n(-c2ccccc2)c(=O)c1C(c1ccc([N+](=O)[O-])cc1)c1c(C)[nH]n(-c2ccccc2)c1=O` gave SENP8 block-1 90*, SENP7 block 20, UBC13 polyUb -49, SENP6 inh 12, Apaf-1 inh 79*, SENP8 block-2 3, Apaf-1 inh conf2 30 and Rh110 interf inh 10.
`COC(=O)C1=C(c2ccc(OCc3ccccc3)cc2)C[C@@H]2CC[C@H]1N2C(=O)NCc1cccc(C(F)(F)F)c1` gave SENP8 block-1 11, SENP7 block 8, UBC13 polyUb -2, SENP6 inh -6, Apaf-1 inh 21 and SENP8 block-2 4.
Screening COCCCn1c(N)c(C(=O)Nc2ccccc2)c2nc3ccccc3nc21 returned SENP8 block-1 -430, SENP7 block 1, UBC13 polyUb 3, SENP6 inh 22, Apaf-1 inh 51*, SENP8 block-2 8, Apaf-1 inh conf2 25 and Rh110 interf inh 9.
O=[N+]([O-])c1ccc(NCc2ccc(Cl)cc2)c2ccncc12 was read as SENP8 block-1 43*, SENP7 block 13, UBC13 polyUb -29, SENP6 inh 26, Apaf-1 inh 79*, SENP8 block-2 16, Apaf-1 inh conf2 12, Rh110 interf inh -3 and SENP8 inh conf 37.
`COCCCn1c(N)c(C(=O)OC(C)COC)c2nc3ccccc3nc21` (stereo not given) gave SENP8 block-1 inactive, SENP7 block 26, UBC13 polyUb -13, SENP6 inh 7, Apaf-1 inh 74*, SENP8 block-2 13, Apaf-1 inh conf2 8 and Rh110 interf inh 9.
Screening CN1C2CCC1CC(=NO)C2 returned SENP8 block-1 48*, SENP7 block -1, UBC13 polyUb 2, SENP6 inh 2, Apaf-1 inh -2, SENP8 block-2 -5 and SENP8 inh conf 25.
Screening Cc1ccc(NC(=O)[C@@H](NC(=O)N2C[C@H]3C[C@@H](C2)c2cccc(=O)n2C3)C(C)C)cc1 returned SENP8 block-1 56*, SENP7 block -7, UBC13 polyUb -10, SENP6 inh -11, Apaf-1 inh -3, SENP8 block-2 1 and SENP8 inh conf 17.
For CCCCCCN1CCN(c2ccc(Cl)cc2)CC1 the results were SENP8 block-1 14, SENP7 block 7, UBC13 polyUb -5, SENP6 inh 11, Apaf-1 inh -2 and SENP8 block-2 -4.
`COc1ccc(C(c2nnnn2C(C)(C)C)N2CCC3(CC2)C(=O)NCN3c2ccccc2)cc1` (stereo not given) gave SENP8 block-1 9.
